KCNK9 inh: blocks the human KCNK9 two-pore domain potassium channel; B-score at 10 µM; AID 488922; Q9NPC2; HEK293 KCNK9, FluxOR thallium flux fluorescence; active compounds read low; actives 1.2% (n = 310,000);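 active means ratio B-score over 3 SD below the library mean, with starting fluorescence within 5 SD of its mean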;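 further: negative B-score means less thallium flux so channel inhibition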
hERG rescue: compounds protecting human hERG from proarrhythmic drug block | activation (rescue from dofetilide block), less the hit threshold, % at 10 µM | AID 1511 | CHO-hERG, FluxOR thallium flux, dofetilide IC70 present | actives 0.51% (n = 310,000);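 active means activation above the mean of controls blocked by dofetilide plus 5 SD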;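 further: thallium influx through hERG after potassium depolarization seen as dye fluorescence rise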
Kir21 block: Kir2.1 (mouse) channel inhibition; B-score at 10 µM; P35561; HEK293-Kir2.1, FluxOR thallium flux fluorescence; active compounds read low; actives 0.85% (n = 310,000); AID 1672;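 active means fluorescence ratio B-score at or below minus 3 SD of library scores, with starting-brightness B-score within 2 SD, cut at about -4.2 in these data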;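 further: channel flux triggered by added potassium and thallium sulfate stimulus; B-score of peak minus minimum fluorescence over baseline after thallium stimulus; more negative B-score means stronger Kir2.1 block with less thallium influx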
KCNQ1 act: potentiates or activates the human KCNQ1 potassium channel | P51787 | CHO-K1 KCNQ1, thallium flux FluxOR fluorescence; active compounds read high | B-score at 10 µM | actives 0.35% (n = 310,000) | AID 2648;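 active means fluorescence ratio B-score, a plate-corrected score, at least three library SD, with initial intensity B-score within 5 SD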
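assay system = CHO-K1 cells stably expressing KCNQ1 | medium = assay buffer, equal DMSO in all wells | timing = 37 °C overnight plating, 90-min dark dye load, 20-min compound pretreatment | measured by = kinetic FluxOR thallium fluorescence, 10-s 1-Hz baseline, 110-s post-stimulus read | measure = fluorescence change relative to baseline, converted to B score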
KCNK3 inh: human KCNK3 channel inhibition, primary screen; O14649; CHO-KCNK3 thallium flux, FluxOR fluorescence; active compounds read low; B-score at 10 µM; actives 0.84% (n = 340,000); AID 602410;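 active means B-score under library mean minus 4 SD, starting fluorescence ratio at most library mean plus 5 SD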;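 further: more negative B-score means stronger inhibition of thallium flux through KCNK3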
KCNQ1 block: human KCNQ1 channel inhibition; P51787; CHO-K1 KCNQ1, FluxOR thallium flux fluorescence; active compounds read high; B-score at 10 µM; actives 1.3% (n = 310,000);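 active means compounds whose thallium flux B-score, printed positive for inhibition, exceeds three library SD while starting fluorescence stays within three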;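 further: channel opened by potassium depolarization with thallium stimulus after 20 min compound exposure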
Hits are given with their value; n = inactive; x = no result shown. The list is not random: actives were taken first. Their share in the collection is about 3.7%.

SMILES	KCNK9 inh	hERG rescue	Kir21 block	KCNQ1 act	KCNK3 inh	KCNQ1 block
CCS(=O)(=O)n1nc(-c2ccc(Cl)cc2)nc1SCc1ccccc1	n	n	n	n	x	10
COc1ccc(-c2noc(CCCCC(=O)N3CCN(c4cc(C)ccc4C)CC3)n2)cc1	x	x	x	x	-11	x
COC(C(=O)N/N=C(\C)c1ccc(O)cc1)c1ccccc1 (centres undefined)	n	5.1	n	n	n	n
Cc1ccc(-c2ccc(C(=O)O)[nH]2)cc1	n	n	n	n	n	n
Fc1ccccc1OCCSc1nnnn1-c1ccccc1	n	n	n	n	n	n

Bioassay records: PubChem BioAssay, Johns Hopkins Ion Channel Center
